Reference: ChEMBL document CHEMBL3865825, “Discovery of novel Tetrahydrobenzo[b]thiophene and pyrrole based scaffolds as potent and selective CB2 receptor ligands: The structural elements controlling binding affinity, selectivity and functionality” (Eur J Med Chem, 2016)
The source made the active and inactive calls. No cut-off for these calls is given here.

Assays:
Cannabinoid receptor 2 [1] = biological target: T1, Cannabinoid receptor 2 (Homo sapiens, UniProt P34972); assay: Displacement of [3H]-CP-55940 from human CB2 receptor expressed in HEK293 cell membranes at 1 to 10 uM after 90 mins relative to control
Cannabinoid receptor 1 = Cannabinoid receptor 1 (Homo sapiens, UniProt P21554); assay: Displacement of [3H]-CP-55940 from human CB1 receptor expressed in HEK293 cell membranes after 90 mins by radioligand binding assay
[2] = biological target: Cannabinoid receptor 1 (CB1) (Homo sapiens, UniProt P21554); assay: Displacement of [3H]-CP-55940 from human CB1 receptor expressed in HEK293 cell membranes at 1 to 10 uM after 90 mins relative to control; details: membranes of HEK293 cells expressing human CB1 receptor, probe [3H]-CP-55940
Cannabinoid receptor 2 [3] = biological target: T1, Cannabinoid receptor 2; assay: Displacement of [3H]-CP-55940 from human CB2 receptor expressed in HEK293 cell membranes after 90 mins by radioligand binding assay
In short: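 Compounds were screened at 1 and 10 µM; those displacing over 50% were run at 0.1nM–10µM. Ki by Cheng-Prusoff from IC50. At least three experiments, duplicate.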

HEK293 = assay: Selectivity index, ratio of Ki for human CB1 receptor expressed in HEK293 cell membranes to Ki for human CB2 receptor expressed in HEK293 cell membranes; format: cell-based
Cannabinoid receptor 2 [4] = biological target: T1, Cannabinoid receptor 2; assay: Inverse agonist activity at human CB2 receptor expressed in CHO-K1 cells assessed as increase in NKH-477-induced intracellular cAMP levels after 30 mins by luminescence assay; format: functional, cell-based
In short: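 CHO-K1 cells stably overexpressing human CB2, plated 30,000 cells/well and held overnight at 37 °C, 5% CO2. Compounds were added with NKH-477 (water-soluble forskolin analogue; 3x of 25µM solution) for 30 min at 37°C. cAMP was read by enzyme-fragment-complementation chemiluminescence. Values are normalized to NKH-477 alone as 100% response. Three independent experiments, triplicate.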

Cannabinoid receptor 2 [5] = biological target: T1, Cannabinoid receptor 2; assay: Antagonist activity at human CB2 receptor expressed in CHO-K1 cells assessed as increase in NKH-477-induced intracellular cAMP levels preincubated for 15 mins followed by JWH-133 addition after 30 mins by luminescence assay; format: functional, cell-based
Cannabinoid receptor 2 [6] = biological target: T1, Cannabinoid receptor 2

Cannabinoid receptor 1, sequence (P21554 whole entry): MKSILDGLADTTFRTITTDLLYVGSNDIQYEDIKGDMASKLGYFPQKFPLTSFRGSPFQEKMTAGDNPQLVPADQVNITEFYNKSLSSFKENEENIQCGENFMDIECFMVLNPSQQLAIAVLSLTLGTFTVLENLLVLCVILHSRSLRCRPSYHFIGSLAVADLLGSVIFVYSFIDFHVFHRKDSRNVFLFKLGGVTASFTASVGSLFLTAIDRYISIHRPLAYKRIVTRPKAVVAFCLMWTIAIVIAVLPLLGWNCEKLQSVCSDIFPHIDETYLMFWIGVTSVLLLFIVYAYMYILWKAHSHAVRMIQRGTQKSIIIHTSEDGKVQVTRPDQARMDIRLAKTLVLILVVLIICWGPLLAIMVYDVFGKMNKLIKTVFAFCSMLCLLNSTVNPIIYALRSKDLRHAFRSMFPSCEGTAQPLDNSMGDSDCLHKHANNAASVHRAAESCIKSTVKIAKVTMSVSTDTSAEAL
Cannabinoid receptor 1 (CB1), sequence (P21554 whole entry): as above
T1 sequence (P34972 whole entry): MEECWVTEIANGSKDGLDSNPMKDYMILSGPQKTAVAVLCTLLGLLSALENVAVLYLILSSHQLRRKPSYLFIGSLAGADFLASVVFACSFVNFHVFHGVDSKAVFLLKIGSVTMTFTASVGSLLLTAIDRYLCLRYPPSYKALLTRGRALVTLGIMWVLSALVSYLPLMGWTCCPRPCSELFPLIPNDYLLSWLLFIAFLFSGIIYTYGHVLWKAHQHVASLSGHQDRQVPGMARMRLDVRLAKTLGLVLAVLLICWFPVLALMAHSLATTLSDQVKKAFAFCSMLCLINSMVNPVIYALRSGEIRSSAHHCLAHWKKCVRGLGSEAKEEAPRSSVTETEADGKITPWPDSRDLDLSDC

Structure (SMILES) | inhibition (Cannabinoid receptor 2 [1]) | Ki (Cannabinoid receptor 1) | inhibition at 1.5 h, up to 10 µM [2] | Ki (Cannabinoid receptor 2 [3]) | Ratio Ki (HEK293) | Activity (Cannabinoid receptor 2 [4]) | Activity (Cannabinoid receptor 2 [5]) | IC50 (Cannabinoid receptor 2 [6])
CCc1c(C(=O)Nc2ccc3ccccc3c2)cc(C)n1-c1ccccc1 | > 50% | 0.633 µM | > 50% | 57 nM | 11.1 | – | – | –
CCc1c(C(=O)NC2CCCCC2)cc(C)n1-c1ccccc1 | > 50% | 4.57 µM | > 50% | 171 nM | > 26.8 | – | – | –
CCOC(=O)c1cc(-c2ccccc2)sc1NS(C)(=O)=O | > 50% | > 10 µM | > 50% | > 10000 nM | – | – | – | –
CCOC(=O)c1c(NS(=O)(=O)c2ccccc2)sc2c1CCCC2 | > 50% | > 10 µM | > 50% | 1990 nM | > 5.02 | – | – | –
CCc1c(C(=O)NC23CC4CC(CC(C4)C2)C3)cc(C)n1-c1ccccc1 | > 50% | 1.2 µM | > 50% | 6.15 nM | 195 to 200 | Active | Active | 398 nM
CCOC(=O)c1cc(-c2ccccc2)sc1NS(=O)(=O)c1ccc(Cl)cc1 | > 50% | > 10 µM | > 50% | > 10000 nM | – | – | – | –
CCOC(=O)c1cc(-c2ccccc2)sc1NS(=O)(=O)c1ccccc1 | > 50% | > 10 µM | > 50% | > 10000 nM | – | – | – | –
Cc1cc(C(=O)O)c(C)n1-c1ccccc1 | > 50% | > 10 µM | > 50% | > 10000 nM | – | – | – | –
CCc1c(C(=O)NC(C)c2ccccc2)cc(C)n1-c1ccccc1 (configuration not stated) | > 50% | 3.74 µM | > 50% | 540 nM | 6.92 | – | – | –
CCOC(=O)c1c(NC(=O)c2ccc3ccccc3c2)sc2c1CCCC2 | > 50% | > 10 µM | > 50% | 1790 nM | > 5.6 | – | – | –
CCc1c(C(=O)O)cc(C)n1-c1ccccc1 | > 50% | > 10 µM | > 50% | > 10000 nM | – | – | – | –
CCOC(=O)c1cc(-c2ccccc2)sc1NC(=O)c1ccc2ccccc2c1 | > 50% | > 10 µM | > 50% | > 10000 nM | – | – | – | –
Cc1cc(C(=O)NC(C)c2ccccc2)c(C)n1-c1ccccc1 (configuration not stated) | > 50% | 2.62 µM | > 50% | 546 nM | 4.8 | – | – | –
CCOC(=O)c1c(NC(=O)c2cccc3ccccc23)sc2c1CCCC2 | > 50% | 1.37 µM | > 50% | 16.8 nM | 80 to 81.7 | – | – | –
CCOC(=O)c1c(NS(C)(=O)=O)sc2c1CCCC2 | > 50% | > 10 µM | > 50% | > 10000 nM | – | – | – | –
CCc1c(C(=O)Nc2cccc3ccccc23)cc(C)n1-c1ccccc1 | > 50% | 0.505 µM | > 50% | 20 nM | 25 | – | – | –

Structure (SMILES) | inhibition (Cannabinoid receptor 2 [1]) | Ki (Cannabinoid receptor 1) | inhibition at 1.5 h, up to 10 µM [2] | Ki (Cannabinoid receptor 2 [3]) | Ratio Ki (HEK293) | Activity (Cannabinoid receptor 2 [4]) | Activity (Cannabinoid receptor 2 [5]) | IC50 (Cannabinoid receptor 2 [6])
CCc1c(C(=O)NCCc2ccccc2)cc(C)n1-c1ccccc1 | > 50% | > 10 µM | > 50% | 718 nM | > 13.9 | – | – | –
CCOC(=O)c1c(NC(=O)C23CC4CC(CC(C4)C2)C3)sc2c1CCCC2 | > 50% | 1.01 µM | > 50% | 2.15 nM | 469 to 500 | – | – | 475 nM
Cc1cc(C(=O)Nc2cccc3ccccc23)c(C)n1-c1ccccc1 | > 50% | 0.317 µM | > 50% | 84.2 nM | 3.76 | – | – | –
CCOC(=O)c1cc(-c2ccccc2)sc1N(S(=O)(=O)c1ccc2ccccc2c1)S(=O)(=O)c1ccc2ccccc2c1 | > 50% | > 10 µM | > 50% | > 10000 nM | – | – | – | –
CCOC(=O)c1c(NS(=O)(=O)c2ccc3ccccc3c2)sc2c1CCCC2 | > 50% | > 10 µM | > 50% | > 10000 nM | – | – | – | –
Cc1cc(C(=O)NC23CC4CC(CC(C4)C2)C3)c(C)n1-c1ccccc1 | > 50% | 0.518 µM | > 50% | 7.59 nM | 68.3 | Active | Active | 109 nM
CCOC(=O)c1c(NC(=O)CCc2ccccc2)sc2c1CCCC2 | > 50% | > 10 µM | > 50% | 112 nM | > 89.4 | – | – | –
CCOC(=O)c1c(NS(=O)(=O)c2cccc3ccccc23)sc2c1CCCC2 | > 50% | > 10 µM | > 50% | 800 nM | > 12.5 | – | – | –
CCOC(=O)c1c(N)sc2c1CCCC2 | > 50% | > 10 µM | > 50% | > 10000 nM | – | – | – | –
Cc1cc(C(=O)NCCc2ccccc2)c(C)n1-c1ccccc1 | > 50% | 5.93 µM | > 50% | 584 nM | 10.2 | – | – | –
Cc1cc(C(=O)NC2CCCCC2)c(C)n1-c1ccccc1 | > 50% | > 10 µM | > 50% | 168 nM | > 59.6 | – | – | –
CCOC(=O)c1c(NS(=O)(=O)c2ccc(Cl)cc2)sc2c1CCCC2 | > 50% | > 10 µM | > 50% | > 10000 nM | – | – | – | –
CCOC(=O)c1cc(-c2ccccc2)sc1NS(=O)(=O)c1cccc2ccccc12 | > 50% | > 10 µM | > 50% | > 10000 nM | – | – | – | –
Cc1cc(C(=O)Nc2ccc3ccccc3c2)c(C)n1-c1ccccc1 | > 50% | 0.281 µM | > 50% | 58.3 nM | 4.82 | – | – | –
CCOC(=O)c1cc(-c2ccccc2)sc1NC(=O)c1cccc2ccccc12 | > 50% | > 10 µM | > 50% | 59.8 nM | > 167 | – | – | –
Cc1ccc(Cn2nc(C(=O)N[C@@H]3C(C)(C)[C@@H]4CC[C@@]3(C)C4)cc2-c2ccc(Cl)c(C)c2)cc1 | > 50% | – | > 50% | – | – | – | – | –
